According to ChEMBL document CHEMBL3399918, “In vitro radical scavenging and cytotoxic activities of novel hybrid selenocarbamates” (Bioorg Med Chem, 2015):
Activity calls are given as the source filed them. No cut-off for these calls is given here.

Experiments:
MCF7 = assay: Cytotoxicity against human MCF7 cells after 72 hrs by MTT assay; format: functional; settings: MCF7, 72 h; for CC50: read-out: LC50 (the source's name)
Procedure, shortened: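 MCF-7 cells grown in EMEM with 10% foetal calf serum, 2 mM L-glutamine, 100 units/mL penicillin, 100 µg/mL streptomycin. Exposed to five concentrations between 0.01 and 100 μM for 72 h, 37 °C, humidified 5% CO2; MTT read-out. GI50, TGI, LC50 relative to untreated controls; ≥3 independent experiments in quadruplicate.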

HT-29 = assay: Cytotoxicity against human HT-29 cells after 72 hrs by MTT assay; format: functional; settings: HT-29, 72 h
Procedure, shortened: (§1)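 CCRF-CEM, HT-29, PC-3 and HTB-54 cells grown in RPMI 1640 with 10% foetal calf serum, 2 mM L-glutamine, penicillin/streptomycin, 10 mM HEPES (pH 7.4). Five concentrations, 0.01–100 μM, 72 h at 37 °C, 5% CO2; MTT read-out. GI50, TGI and LC50 versus untreated controls; at least 3 independent experiments in quadruplicate.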

CCRF-CEM = assay: Cytotoxicity against human CCRF-CEM cells after 72 hrs by MTT assay; format: functional; procedure, shortened: as §1
[1] = Cytotoxicity against human PC3 cells after 72 hrs by MTT assay; format: functional; settings: PC-3, 72 h; procedure, shortened: as §1
[2] = Cytotoxicity against human HTB-54 cells after 72 hrs by MTT assay; format: functional; settings: HTB-54, 72 h; for CC50: read-out: LC50 (the source's name); procedure, shortened: as §1
[3] = Cytotoxicity against human 184B5 cells after 72 hrs by MTT assay; format: cell-based; settings: for GI50 at 72 h: 184B5 cells; for LC50 / TGI: 184b5, 72 h
Procedure, shortened: (§2)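 Non-malignant lines: 184B5 (normal breast) in Hams F-12/DMEM (50:50) with published supplements; BEAS-2B (bronchial epithelium) in Hams F-12/DMEM (50:50) with 10% foetal calf serum, 2 mM L-glutamine, penicillin/streptomycin. Compounds at five concentrations, 0.01–100 μM, 72 h, 37 °C, 5% CO2; MTT read-out. GI50, TGI, LC50 relative to untreated controls; ≥3 independent experiments in quadruplicate.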

[4] = Cytotoxicity against human BEAS2B cells after 72 hrs by MTT assay; format: cell-based, BEAS-2B; settings: for GI50 at 72 h: BEAS2B cells; for LC50 / TGI: beas-2b, 72 h; procedure, shortened: as §2
[5] = Antioxidant activity assessed as DPPH radical scavenging activity at 0.5 mg/ml after 180 mins; format: physicochemical; settings: 3 h
Procedure, shortened: (§3)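 Compounds in absolute ethanol, serially diluted from 1 mg/mL, mixed 1:1 with […] in ethanol. Final range 0.016–0.5 mg/mL, 6 concentrations. Incubated at 37 °C in the dark, with decolourisation followed at 517 nm at several time intervals. % scavenged = (A vehicle control − A sample)/A control × 100. Quadruplicate; mean ± SD.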

[6] = Antioxidant activity assessed as ABTS radical scavenging activity at 0.1 mg/ml after 6 mins; format: physicochemical; settings: 0.1 h
Procedure, shortened: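 Diluted with 50% ethanol to A741 0.700 ± 0.02. A741 decrease read after 6 min against a 50% ethanol blank. % scavenged relative to a vehicle-plus-radical control. Quadruplicate.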

[7] = Antioxidant activity assessed as ABTS radical scavenging activity by measuring Trolox equivalent antioxidant capacity after 6 mins; format: physicochemical; settings: 0.1 h
Procedure, shortened: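 ABTS dissolved in deionized water at 1 mg/mL, oxidised to radical cation with potassium persulfate (2.45 mM final), kept overnight at room temperature in dark, then diluted with 50% ethanol to A741 = 0.700 ± 0.02. Compound (1 mg/mL ethanol stock) added 1:10 (0.1 mg/mL); A741 decrease read after 6 min against 50% ethanol blank. Trolox positive control; quadruplicate; TEAC from calibration curve.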

[8] = Glutathione peroxidase-like activity assessed as reduction in H2O2 reduction at 0.033 mg/ml by tiophenol based UV absorption spectrometry
Procedure, shortened: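 Iwaoka–Tomoda method: compound in ethanol (0.1 mg/mL stock) mixed in equal volumes with 2 mM PhSH and 5 mM H2O2 (both ethanol stocks), thiophenol-driven catalytic H2O2 reduction. Data collected every 5 s. Negative control without H2O2 (compound, vehicle, PhSH). Triplicate.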

[9] = Antioxidant activity assessed as DPPH radical scavenging activity at 0.25 mg/ml; format: physicochemical; settings: TDE = time-dependent effect; procedure, shortened: as §3
[10] = Glutathione peroxidase-like activity assessed as reduction in H2O2 reduction by tiophenol based UV absorption spectrometry
Procedure, shortened: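 Iwaoka–Tomoda thiophenol method. Compound in ethanol at 0.1 mg/mL, mixed in equal volumes with 2 mM PhSH in ethanol and 5 mM H2O2 in ethanol (stock concentrations). Data collected every 5 s. Negative control contained compound, vehicle and PhSH without H2O2. Triplicate; mean ± SD.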

Row | SMILES | GI50 (MCF7) [µM] | TGI (MCF7) [µM] | CC50 (MCF7) [µM] | GI50 (HT-29) [µM] | LC50 (HT-29) [µM] | TGI (HT-29) [µM] | GI50 (CCRF-CEM) [µM] | LC50 (CCRF-CEM) [µM] | TGI (CCRF-CEM) [µM] | GI50 [1] [µM] | LC50 (concentration causing 50% net cell kill) [1] [µM] | TGI [1] [µM] | GI50 [2] [µM] | TGI [2] [µM] | CC50 [2] [µM] | GI50 at 72 h [3] [µM] | LC50 [3] [µM] | TGI [3] [µM] | GI50 at 72 h [4] [µM] | LC50 [4] [µM] | other results
1 | CCOC(=O)Nc1ccc([Se]C#N)cc1 | 8.9 | 36.7 | 67.8 | 9.3 | 66.6 | 38 | 9.8 | 68.8 | 39.1 | 9.9 | 68.4 | 39.2 | 24.9 | 49.3 | 72.7 | 5.5 | 59 | 18.6 | 21.7 | 72.2 | TGI [4]: 46.9 µM; inhibition (INH) [5]: 37%; inhibition (INH) [6]: 26.3%; Activity [7]: 17.4 µg/µL; Activity [8]: Active
2 | CC(C)COC(=O)Nc1ccc([Se][Se]c2ccc(NC(=O)OCC(C)C)cc2)cc1 | 19 | 49.7 | 80.5 | 19.9 | 77.4 | 48.6 | 9.8 | 70.2 | 39.8 | 24.2 | 73.7 | 48.9 | 29 | 52.9 | 76.9 | 5.5 | 56.6 | 10.5 | 13.1 | 72.4 | TGI [4]: 42.7 µM; inhibition (INH) [5]: 66.5%; inhibition (INH) [9]: tde; inhibition (INH) [6]: 29.6%; Activity [7]: 20 µg/µL; Activity [10]: inactive
3 | COc1ccc(OC(=O)Nc2ccc([Se][Se]c3ccc(NC(=O)Oc4ccc(OC)cc4)cc3)cc2)cc1 | 9.7 | 42.8 | 76.8 | 13 | 79.2 | 46.1 | 5.3 | 63.1 | 25.8 | 4.4 | 64.6 | 28.2 | 18 | 46.3 | 74.5 | 3.4 | 43.5 | 8.1 | 0.6 | 62.3 | TGI [4]: 19.9 µM; inhibition (INH) [5]: > 50%; inhibition (INH) [6]: > 25%; Activity [10]: inactive
